How the values were obtained:
Set-up in all cases: dose 5 mg/kg, dosed compound name [14C]CS-1036, route oral
Details in all cases: in vivo
[1] = system: Blood; assay: Drug uptake in albino F344/DuCrlCrlj rat blood assessed as ng equivalent of CS-1036 at 5 mg/kg, po after 336 hrs by liquid scintillation counting; assay type: ADME, organism-based
Summary of the method: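 Male F344/DuCrlCrlj rats (159–167 g; n = 3 per time point) received a single oral dose of [14C]CS-1036 at 5 mg/kg. Blood was taken from the abdominal aorta at 1, 4, 8, 24, 72, 168 and 336 h. Radioactivity was counted by LSC with external-standard efficiency correction. Results were converted to ng equivalent of CS-1036/ml using specific activity and sample volume, and reported as mean + S.D.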

[2] = Drug uptake in albino F344/DuCrlCrlj rat trachea at 5 mg/kg, po after 1 hr by liquid scintillation counting; assay type: ADME, organism-based
[3] = system: Pancreas; assay: Drug uptake in albino F344/DuCrlCrlj rat pancreas assessed as ng equivalent of CS-1036 at 5 mg/kg, po after 4 hrs by liquid scintillation counting; assay type: ADME, organism-based
[4] = system: Aorta; assay: Drug uptake in albino F344/DuCrlCrlj rat aorta at 5 mg/kg, po after 8 hrs by liquid scintillation counting; assay type: ADME, organism-based
[5] = system: Stomach; assay: Drug uptake in albino F344/DuCrlCrlj rat stomach assessed as ng equivalent of CS-1036 at 5 mg/kg, po after 4 hrs by liquid scintillation counting; assay type: ADME, organism-based
[6] = system: Cerebellum; assay: Drug uptake in albino F344/DuCrlCrlj rat cerebellum at 5 mg/kg, po after 24 hrs by liquid scintillation counting; assay type: ADME, organism-based
[7] = system: Pancreas; assay: Drug uptake in albino F344/DuCrlCrlj rat pancreas at 5 mg/kg, po after 168 hrs by liquid scintillation counting; assay type: ADME, organism-based
[8] = system: Cerebrum; assay: Drug uptake in albino F344/DuCrlCrlj rat cerebrum assessed as ng equivalent of CS-1036 at 5 mg/kg, po after 8 hrs by liquid scintillation counting; assay type: ADME, organism-based
Summary of the method: (§1)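 Single oral [14C]CS-1036 at 5 mg/kg was given to male rats (159–167 g; n = 3). Cerebrum was collected after aortic bleeding at 1, 4, 8, 24, 72, 168 or 336 h, weighed, and homogenized in 2 volumes of saline. A 0.5 ml aliquot was solubilized in Soluene-350 and counted by LSC with external-standard correction. Results are in ng equivalent/g tissue from specific activity and sample weight.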

[9] = system: Plasma; assay: Drug uptake in albino F344/DuCrlCrlj rat plasma at 5 mg/kg, po after 8 hrs by liquid scintillation counting; assay type: ADME, organism-based
[10] = Drug uptake in albino F344/DuCrlCrlj rat urinary bladder assessed as ng equivalent of CS-1036 at 5 mg/kg, po after 72 hrs by liquid scintillation counting; assay type: ADME, organism-based
[11] = system: Small intestine; assay: Drug uptake in albino F344/DuCrlCrlj rat small intestine at 5 mg/kg, po after 336 hrs by liquid scintillation counting; assay type: ADME, organism-based
[12] = system: Adrenal gland; assay: Drug uptake in albino F344/DuCrlCrlj rat adrenal gland assessed as ng equivalent of CS-1036 at 5 mg/kg, po after 24 hrs by liquid scintillation counting; assay type: ADME, organism-based
[13] = Drug uptake in albino F344/DuCrlCrlj rat bone marrow assessed as ng equivalent of CS-1036 at 5 mg/kg, po after 72 hrs by liquid scintillation counting; assay type: ADME, organism-based
[14] = Drug uptake in albino F344/DuCrlCrlj rat skeletal muscle assessed as ng equivalent of CS-1036 at 5 mg/kg, po after 72 hrs by liquid scintillation counting; assay type: ADME, organism-based, Muscle tissue
[15] = Drug uptake in albino F344/DuCrlCrlj rat fat assessed as ng equivalent of CS-1036 at 5 mg/kg, po after 1 hr by liquid scintillation counting; assay type: ADME, organism-based, Adipose tissue
Summary of the method: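 Male F344/DuCrlCrlj rats (bought at 7 weeks, acclimatized 5–6 days; 159–167 g; n = 3 per time point) received a single oral dose of [14C]CS-1036 at 5 mg/kg. White adipose tissue was collected after abdominal aortic bleeding at 1, 4, 8, 24, 72, 168 or 336 h. Samples were counted by LSC with external-standard efficiency correction. Results were converted to ng equivalents per g from specific activity and sample weight.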

[16] = Drug uptake in albino F344/DuCrlCrlj rat eyeball at 5 mg/kg, po after 24 hrs by liquid scintillation counting; assay type: ADME, organism-based
[17] = system: Cerebrum; assay: Drug uptake in albino F344/DuCrlCrlj rat cerebrum at 5 mg/kg, po after 1 hr by liquid scintillation counting; assay type: ADME, organism-based; summary of the method: as §1
[18] = system: Small intestine; assay: Drug uptake in albino F344/DuCrlCrlj rat small intestine assessed as ng equivalent of CS-1036 at 5 mg/kg, po after 8 hrs by liquid scintillation counting; assay type: ADME, organism-based
[19] = system: Adrenal gland; assay: Drug uptake in albino F344/DuCrlCrlj rat adrenal gland at 5 mg/kg, po after 24 hrs by liquid scintillation counting; assay type: ADME, organism-based
[20] = system: Cerebrum; assay: Drug uptake in albino F344/DuCrlCrlj rat cerebrum assessed as ng equivalent of CS-1036 at 5 mg/kg, po after 1 hr by liquid scintillation counting; assay type: ADME, organism-based; summary of the method: as §1
[21] = system: Plasma; assay: Drug uptake in albino F344/DuCrlCrlj rat plasma at 5 mg/kg, po after 4 hrs by liquid scintillation counting; assay type: ADME, organism-based
[22] = system: Kidney; assay: Drug uptake in albino F344/DuCrlCrlj rat kidney assessed as ng equivalent of CS-1036 at 5 mg/kg, po after 336 hrs by liquid scintillation counting; assay type: ADME, organism-based
[23] = Drug uptake in albino F344/DuCrlCrlj rat trachea at 5 mg/kg, po after 4 hrs by liquid scintillation counting; assay type: ADME, organism-based
[24] = system: Kidney; assay: Drug uptake in albino F344/DuCrlCrlj rat kidney assessed as ng equivalent of CS-1036 at 5 mg/kg, po after 24 hrs by liquid scintillation counting; assay type: ADME, organism-based
[25] = system: Kidney; assay: Drug uptake in albino F344/DuCrlCrlj rat kidney at 5 mg/kg, po after 72 hrs by liquid scintillation counting; assay type: ADME, organism-based
[26] = system: Spleen; assay: Drug uptake in albino F344/DuCrlCrlj rat spleen at 5 mg/kg, po after 72 hrs by liquid scintillation counting; assay type: ADME, organism-based
[27] = Drug uptake in albino F344/DuCrlCrlj rat skeletal muscle at 5 mg/kg, po after 4 hrs by liquid scintillation counting; assay type: ADME, organism-based, Muscle tissue
[28] = system: Aorta; assay: Drug uptake in albino F344/DuCrlCrlj rat aorta at 5 mg/kg, po after 4 hrs by liquid scintillation counting; assay type: ADME, organism-based
[29] = system: Zone of skin; assay: Drug uptake in albino F344/DuCrlCrlj rat skin assessed as ng equivalent of CS-1036 at 5 mg/kg, po after 336 hrs by liquid scintillation counting; assay type: ADME, organism-based
[30] = system: Plasma; assay: Drug uptake in albino F344/DuCrlCrlj rat plasma assessed as ng equivalent of CS-1036 at 5 mg/kg, po after 4 hrs by liquid scintillation counting; assay type: ADME, organism-based
[31] = system: Lung; assay: Drug uptake in albino F344/DuCrlCrlj rat lung at 5 mg/kg, po after 72 hrs by liquid scintillation counting; assay type: ADME, organism-based
[32] = Drug uptake in albino F344/DuCrlCrlj rat testis assessed as ng equivalent of CS-1036 at 5 mg/kg, po after 8 hrs by liquid scintillation counting; assay type: ADME, organism-based
[33] = system: Small intestine; assay: Drug uptake in albino F344/DuCrlCrlj rat small intestine assessed as ng equivalent of CS-1036 at 5 mg/kg, po after 72 hrs by liquid scintillation counting; assay type: ADME, organism-based

Compound `C[C@H]1O[C@@H](O[C@H]2[C@H](O)[C@@H](O)[C@@H](O[14C@H]3[14C@H](O)[14CH2]N[14C@@H]3[14CH2]O)O[C@@H]2CO)[C@H](O)[C@@H](O)[C@@H]1O` has a Radiolabel recovery [1] of 0.2 ngequiv/ml, a Radiolabel recovery [2] of 41.1 ngequiv/g and a Radiolabel recovery [3] of 52 ngequiv/g. The Radiolabel recovery [4] was 57.3 ngequiv/g, the Radiolabel recovery [5] was 41 ngequiv/g and the Radiolabel recovery [6] was 21.1 ngequiv/g. It also gave a Radiolabel recovery [7] of 79.2 ngequiv/g, a Radiolabel recovery [8] of 1.44 ngequiv/g and a Radiolabel recovery [9] of 27.7 ngequiv/ml. The Radiolabel recovery [10] was 6.8 ngequiv/g, the Radiolabel recovery [11] was 6.54 ngequiv/g and the Radiolabel recovery [12] was 20.2 ngequiv/g. It also gave a Radiolabel recovery [13] of 18.1 ngequiv/g, a Radiolabel recovery [14] of 9.2 ngequiv/g and a Radiolabel recovery [15] of 1.53 ngequiv/g. It also gave a Radiolabel recovery [16] of 17.4 ngequiv/g, a Radiolabel recovery [17] of 8.81 ngequiv/g and a Radiolabel recovery [18] of 36 ngequiv/g. It also gave a Radiolabel recovery [19] of 81.8 ngequiv/g, a Radiolabel recovery [20] of 0.23 ngequiv/g and a Radiolabel recovery [21] of 60.1 ngequiv/ml. For the same compound, the Radiolabel recovery [22] was 4.9 ngequiv/g, the Radiolabel recovery [23] was 31.1 ngequiv/g and the Radiolabel recovery [24] was 16 ngequiv/g. It also gave a Radiolabel recovery [25] of 77.9 ngequiv/g, a Radiolabel recovery [26] of 70.6 ngequiv/g and a Radiolabel recovery [27] of 41.4 ngequiv/g. For the same compound, the Radiolabel recovery [28] was 23.9 ngequiv/g, the Radiolabel recovery [29] was 16.4 ngequiv/g and the Radiolabel recovery [30] was 26.7 ngequiv/ml. It also gave a Radiolabel recovery [31] of 51.3 ngequiv/g, a Radiolabel recovery [32] of 24.1 ngequiv/g and a Radiolabel recovery [33] of 16.2 ngequiv/g.

— ChEMBL document CHEMBL3526002, “Tissue distribution and identification of radioactivity components at elimination phase after oral administration of [¹⁴C]CS-1036, an α-amylase inhibitor, to rats” (Drug Metab Dispos, 2013)
